ChEMBL document CHEMBL4425094, “Novel Benzo[a]quinolizidine Analogs Induce Cancer Cell Death through Paraptosis and Apoptosis” (J Med Chem, 2016)
Activity calls are given as the source filed them. No cut-off for these calls is given here.

How the values were obtained:
PC-3 [1] = experiment: Induction of ER stress in human PC3 cells assessed as GRP78 upregulation incubated for 22 hrs after ER stress inhibitor 4-PBA exposure for 2 hrs by Western blot analysis; type: functional, cell-based
Outline: (§1)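 PC3 cells pretreated 2 h with 4-PBA (100 μM), then compound added for a further 22 h. Viability measured by MTT. GRP78 assessed by Western blot, along with XBP1 mRNA splicing analysis. Morphology by phase contrast.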

[2] = Toxicity in athymic Balb/c mouse assessed as body weight loss at 15 mg/kg, ip administered every 2 days for 18 days; type: organism-based; settings: in vivo
Outline: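 Male athymic BALB/c-nu mice bearing subcutaneous PC3M-luc-C6 xenografts, n = 5 per group. Dosing was 15 mg/kg i.p. every 2 days for 18 days versus placebo and docetaxel 15 mg/kg groups. Body weight was recorded over the treatment period.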

PC-3 [3] = experiment: Growth inhibition of human PC3 cells at IC30 in presence of […] by MTT assay; type: functional
PC-3 [4] = experiment: Induction of cell cycle arrest in human PC3 cells assessed as accumulation in S phase at 1 uM after 24 hrs by […]propidium iodide based flow cytometric analysis (reference value: 21 to 31.6 %); type: functional
PC-3M [5] = experiment: Induction of paraptosis in human PC3M-lluc-C6 cells xenografted in athymic Balb/c mouse at 15 mg/kg, ip administered every 2 days for 18 days by H and E staining based method; type: functional, organism-based
Outline: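 Subcutaneous PC3M-luc-C6 xenografts (5 × 10^6 cells) were grown in 6-week male athymic BALB/c-nu mice. Groups of n = 5 received 15 mg/kg i.p. every 2 days from ~0.1 cm3 tumor volume, with a vehicle group. Excised tumor tissue was examined by H&E staining for vacuoles.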

PC-3 [6] = experiment: Induction of morphological changes in human PC3 cells incubated for 22 hrs after ER stress inhibitor 4-PBA exposure for 2 hrs by phase-contrast microscopic analysis; type: functional, cell-based
Outline: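 PC3 cells pretreated 2 h with 100 μM 4-PBA (ER stress inhibitor), then exposed to agent for a further 22 h. Morphology by phase-contrast microscopy; viability by MTT in parallel.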

PC-3 [7] = experiment: Induction of ER stress in human PC3 cells assessed as activation of XBPI mRNA incubated for 22 hrs after ER stress inhibitor 4-PBA exposure for 2 hrs by Western blot analysis; type: functional, cell-based; outline: as §1
PC-3 [8] = experiment: Induction of apoptosis in human PC3 cells assessed as late apoptotic cells at 1 uM after 24 hrs by Annexin V-FITC/propidium iodide based flow cytometric analysis (reference value: 1.1 %); type: functional
Outline: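 PC3 cells exposed to 0.5, 1 or 2 μM for 24 h, then stained with Annexin V-FITC and PI and analyzed by FACSCalibur flow cytometry. Populations assigned as necrotic (Annexin V−/PI+), late apoptotic (double positive), normal (Annexin V−/PI−) and early apoptotic (Annexin V+/PI−). DMSO vehicle control.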

PC-3M [9] = experiment: Antitumor activity against human PC3M-lluc-C6 cells xenografted in athymic Balb/c mouse assessed as decrease in tumor burden by measuring photon intensity at 15 mg/kg, ip measured on day 9 by bioluminescence method (reference value: 6.501 x 10^9 photons/s/cm2); type: functional
PC-3M [10] = experiment: Induction of immature autophagy i in human PC3M-lluc-C6 cells xenografted in athymic Balb/c mouse assessed as increase in p62 protein levels at 15 mg/kg, ip administered every 2 days for 18 days by Western blot and immunohistochemical staining method; type: functional, organism-based
Outline: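 Male athymic BALB/c-nu mice (6 weeks) carried subcutaneous right-flank PC3M-luc-C6 xenografts (5 × 10^6 cells). At ~0.1 cm3 they were grouped (n = 5) and given 15 mg/kg i.p. suspension every 2 days; placebo and docetaxel 15 mg/kg were controls. Tumors were analyzed by Western blot and by immunohistochemistry (anti-LC3 1:800, anti-p62 1:500, overnight 4 °C, HRP/DAB, hematoxylin counterstain).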

PC-3 [11] = experiment: Induction of cell cycle arrest in human PC3 cells assessed as accumulation in S phase at 2 uM after 24 hrs by […]propidium iodide based flow cytometric analysis (reference value: 21 to 31.6 %); type: functional
PC-3 [12] = experiment: Induction of cell cycle arrest in human PC3 cells assessed as accumulation in G2 phase at 0.5 uM after 24 hrs by […]propidium iodide based flow cytometric analysis (reference value: 16.3 to 25 %); type: functional
PC-3M [13] = experiment: Antitumor activity against human PC3M-lluc-C6 cells xenografted in athymic Balb/c mouse assessed as tumor growth inhibition at 15 mg/kg, ip administered every 2 days for 18 days; type: functional; settings: read-out: TGI
PC-3 [14] = experiment: Cytotoxicity against human PC3 cells assessed as reduction in cell viability at 1 uM after 24 hrs in presence of PI3K inhibitor 3-MA by MTT assay; type: functional, cell-based
Outline: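 PC3 cells pretreated with autophagy inhibitor 3-MA or E64d, then given 1 μM compound for 24 h. Viability measured by MTT (4 h, 570 nm). Morphology checked by phase-contrast microscopy.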

HeLa = experiment: Cytotoxicity against human HeLa cells assessed as cell growth inhibition after 24 hrs by MTT assay; type: functional, cell-based
Outline: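 Cells seeded 24 h in RPMI 1640 + 10% FBS. RWPE-1 was kept in K-SFM with bovine pituitary extract and EGF. Cells then exposed to compounds for 24 h at 37 °C, 5% CO2, with DMSO vehicle and docetaxel as positive control. MTT added for 4 h, absorbance read at 570 nm. Triplicate runs, IC50 reported as mean of three experiments.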

PC-3 [15] = experiment: Induction of cell cycle arrest in human PC3 cells assessed as accumulation in G2 phase at 2 uM after 24 hrs by […]propidium iodide based flow cytometric analysis (reference value: 16.3 to 25 %); type: functional
PC-3M [16] = experiment: Antiproliferation activity against human PC3M-lluc-C6 cells xenografted in athymic Balb/c mouse assessed as decrease in cell viability at 15 mg/kg, ip administered every 2 days for 18 days by H and E staining based microscopic analysis; type: functional, organism-based
Outline: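 Male BALB/c-nu mice, 6 weeks old, each given 5 × 10^6 PC3M-luc-C6 cells subcutaneously in the right anterior flank. At ~0.1 cm3 tumor, groups of n = 5 received 15 mg/kg i.p. every 2 days. Docetaxel 15 mg/kg was the positive control. Tumor tissue stained with H&E or anti-Ki67 (1:500) overnight at 4 °C, HRP/DAB, hematoxylin counterstain, examined by microscopy.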

PC-3 [17] = experiment: Induction of apoptosis in human in human PC3 cells assessed as reduction in cell viability in presence of pan-caspase inhibitor Z-VAD-fmk by MTT assay; type: functional, cell-based
Outline: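 PC3 cells pretreated with Z-VAD-fmk (10 μM) or Ac-DEVD-CHO (50 μM) before compound exposure. Viability read by MTT at 570 nm. Significance tested against control by Student's t test.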

PC-3 [18] = experiment: Induction of ER stress in human PC3 cells assessed as upregulation of CHOP after 24 hrs by Western blot analysis; type: functional, cell-based
Outline: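 PC3 cells in RPMI 1640 with 10% FBS, treated with compound for timed intervals. DMSO vehicle control. Lysis in RIPA buffer, 40 μg protein per lane on SDS-PAGE, transfer to nitrocellulose. Primary antibodies overnight at 4 °C, HRP-secondary 45 min, ECL detection. GAPDH or β-actin used as loading control.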

In the case of Cc1cc(C)cc(COc2cc3c(cc2OCc2cc(C)cc(C)c2)[C@@H]2C[C@H](O)C[C@@H](C)N2CC3)c1 (racemic), the Activity (PC-3 [1]) is reported as “inactive”, the Activity [2] is reported as 16.3 g and the “growth inhibition (GI)” value (PC-3 [3]) is reported as 54%. For the same molecule, the Activity (PC-3 [4]) was 10.1 - 20.4%, the Activity (PC-3M [5]) was “Active” and the Activity (PC-3 [6]) was “inactive”. For the same molecule, the Activity (PC-3 [7]) was “inactive”, the Activity (PC-3 [8]) was 2.6% and the Activity (PC-3M [9]) was 2.45 ×10⁹ /s/cm2. For the same molecule, the Activity (PC-3M [10]) was “Active”, the Activity (PC-3 [11]) was 6.38 - 9.05% and the Activity (PC-3 [12]) was 13.7 - 14.9%. The inhibition in vivo at 15 mg/kg (PC-3M [13]) was 40.5%, the Activity (PC-3 [14]) was “inactive” and the IC50 (HeLa) was 1650 nM. For the same molecule, the Activity (PC-3 [15]) was 10.8 - 12.3%, the Activity (PC-3M [16]) was “Active” and the Activity (PC-3 [17]) was “inactive”. The Activity (PC-3 [18]) was “Active”.
